According to the array DNA melting data of Ke et al. (doi:10.1101/2024.01.08.574731):

Experiments:
[1] = melting temperature; fluorescence melt of hairpins on a sequencing array, two-state fit, raised by 9.35 °C to match UV melts; conditions: sodium 0.088 M
Procedure, shortened: (§1)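 In 50 mM Na-HEPES pH 8.0 containing 25 mM NaCl, hairpins from the library on a sequenced MiSeq flow cell were imaged for Cy3 fluorescence at 2.5 °C steps up to 60 °C, with Cy3 and quencher oligos annealed. After normalisation to pre-quench Cy3 and to control constructs, two-state fits with bootstrapping gave melting temperature and folding enthalpy. Four replicates were combined by inverse-variance weighting, and fitted temperatures were shifted up by 9.35 °C to match UV melts.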

[2] = folding enthalpy; higher = less favourable; fluorescence melt of hairpins on a sequencing array, two-state fit; conditions: sodium 0.088 M
Procedure, shortened: as §1

Sequence	Tm [1] [°C]	folding enthalpy [2] [kcal/mol]
GAGCTTGGAAACAAGCCC (.(((((....))))).)	42.8	-13.2
GAGCTTGGAAACAAGTTC ((.((((....)))).))	44.1	-25.9
GAGGAACGAAAGTTCTC (((.(((....))))))	38.9	-13.6
GAGGAACGAAAGTTTCTC (((.(((....))).)))	49.9	-35.9
GAGGAAGGAAACTCCCTC ((((.((....)).))))	32.1	-25
GAGGAAGGAAACTTCCTC (((((((....)))))))	59	-35.5
GAGGACGAAAGTCAACTC ((((((....)))..)))	38.2	-19.7
GAGGACGCGAAAGCGCTC (((..(((....))))))	36.9	-12.9
GAGGACGGAAACGTCCCC (.(((((....))))).)	42.3	-10.4
GAGGAGGGAAACCCCCTC ((((.((....)).))))	46.5	-26
GAGGAGGGAAACCTCCCC (.(((((....))))).)	40.9	-11.8
GAGGAGGGAAACCTTCTC (((.(((....))).)))	42.7	-27.3
GAGGATCCGAAAGGACTC (((..(((....))))))	30.6	-13.3
GAGGATGGAAACGTCTTC ((.((.(....).)).))	32.9	-13.1
GAGGCAGGAAACTGTCTC (((.(((....))).)))	50.2	-34.1
GAGGCCACGAAAGTGCTC (((..(((....))))))	32	-10.9
GAGGCCGAAAGGCCCTC ((((((....))).)))	58	-9.16
GAGGCCGAAAGGCTCTC ((((((....))).)))	54.7	-17.9
GAGGCCGAAAGGCTTCTC ((((((....)))..)))	54.9	-19.1
GAGGCCGGAAACAGCCCC (.(((.(....).))).)	27.2	-10.6
GAGGCCGGAAACAGCCTC (((((.(....).)))))	50.2	-27.5
GAGGCCGGAAACGACCCC (.((.((....)).)).)	30.6	-19.7
GAGGCCGGAAACGGCTTC ((.((((....)))).))	55.9	-16.9

Sequence	Tm [1] [°C]	folding enthalpy [2] [kcal/mol]
GAGGCGACGAAAGTCCTC (((..(((....))))))	38.1	-12.6
GAGGCGCCGAAAGGCCTC (((..(((....))))))	44.3	-13.3
GAGGCTGGAAACAGCTTC ((.((((....)))).))	49	-19.8
GAGGCTGGAAACGGCCTC (((((.(....).)))))	59.6	-46.4
GAGGCTGGAAACGGTCTC (((.(.(....).).)))	39.6	-28.5
GAGGGAACGAAAGTTCTC (((..(((....))))))	37.7	-13.7
GAGGGACGAAAGTCCTC (((.(((....))))))	48.9	-11.8
GAGGGACGAAAGTCTCTC (((.(((....))).)))	55.4	-32.4
GAGGGAGGAAACTCCTTC ((.((((....)))).))	38.3	-19.7
GAGGGAGGAAACTCTCTC (((.(((....))).)))	44.2	-24.6
GAGGGAGGAAACTTCCTC ((((.((....)).))))	45.6	-25.6
GAGGGCCCGAAAGGGCTC (((..(((....))))))	43.9	-8.22
GAGGGCGAAAGCCACTC ((((((....))).)))	53.4	-13.7
GAGGGCGAAAGCCCCTC ((((((....))).)))	57.1	-9.57
GAGGGCGAAAGCCGTCTC ((((((....)))..)))	59	-20.4
GAGGGCGAAAGCCTGCTC ((((((....)))..)))	42.5	-12.4
GAGGGCGGAAACGTCCTC ((((.((....)).))))	59.1	-47
GAGGGGAAACCCTC (((((....)))))	54	-24.7
GAGGGGCGAAAGCCCTC (((.(((....))))))	55.5	-10.1
GAGGGGGGAAACCCTCTC (((.(((....))).)))	53.7	-27.6
GAGGGGGGAAACTCCCTC (((((.(....).)))))	53.2	-34.3
GAGGGTACGAAAGTACTC (((..(((....))))))	36.9	-11.9
GAGGGTGGAAACACCCCC (.(((((....))))).)	44.8	-10.7

Sequence	Tm [1] [°C]	folding enthalpy [2] [kcal/mol]
GAGGGTGGAAACACCTTC ((.((((....)))).))	47	-15.9
GAGGGTGGAAACATCCTC ((((.((....)).))))	50.5	-38.8
GAGGTAACGAAAGTTCTC (((..(((....))))))	29	-11.1
GAGGTACCGAAAGGTCTC (((..(((....))))))	31.4	-17.5
GAGGTAGAAATACCTC ((((((....))))))	50.2	-33.5
GAGGTAGGAAACCACCTC (((((.(....).)))))	42.2	-31
GAGGTAGGAAACTGCTTC ((.(.((....)).).))	26.7	-15.6
GAGGTCCCGAAAGGGCTC (((..(((....))))))	37.6	-13.7
GAGGTCCGAAAGGACTC (((.(((....))))))	47.9	-11.9
GAGGTCCGAAAGGATCTC (((.(((....))).)))	59.6	-37.9
GAGGTGGGAAACCACCTC (((((((....)))))))	69.2	-31
GAGGTGGGAAACCGTCTC (((..((....))..)))	31.1	-8.21
GAGGTGGGAAACTACCTC (((((.(....).)))))	49.7	-41.1
GAGGTTGGAAACAATCTC (((.(((....))).)))	44.1	-35.5
GAGTAAGGAAACTTACTC (((((((....)))))))	52.1	-43.1
GAGTAAGGAAACTTGCTC (((.(((....))).)))	40.3	-27.8
GAGTACACGAAAGTGCTC (((..(((....))))))	33.7	-14.9
GAGTACGAAAGTAACCTC ((((((....)))..)))	27.8	-14.8
GAGTACGAAAGTATCCTC ((((((....)))..)))	25.4	-17.6
GAGTACGAAAGTATGCTC ((((((....)))..)))	31.5	-20.8
GAGTACGCGAAAGCGCTC (((..(((....))))))	34.6	-10
GAGTAGCGAAAGCTGCTC (((.(((....))).)))	60.1	-36.6
GAGTAGGGAAACCTGCTC (((.(((....))).)))	48.5	-34.5

Sequence	Tm [1] [°C]	folding enthalpy [2] [kcal/mol]
GAGTCAGGAAACTGATTC ((.((((....)))).))	39.8	-27.1
GAGTCCCGAAAGGGGCTC (((.(((....))).)))	69.2	-28.9
GAGTCCCGAAAGGGTCTC (((.(((....))).)))	53	-30.6
GAGTCCGAAAGGAAACTC ((((((....)))..)))	40.2	-19.4
GAGTCCGAAAGGAAGCTC ((((((....)))..)))	37.4	-17.6
GAGTCCGAAAGGACACTC ((((((....)))..)))	54.4	-12.5
GAGTCCGAAAGGACCTC ((((((....))).)))	54.5	-13.2
GAGTCCGGAAACGGATTC ((.((((....)))).))	49.9	-24.7
GAGTCGAAAGACTC (((((....)))))	60.8	-29.4
GAGTCGACGAAAGTCCTC (((..(((....))))))	26.6	-9.8
GAGTCGGGAAACCAACTC ((((.((....)).))))	38.9	-30.7
GAGTCGGGAAACTGACTC (((((.(....).)))))	52.6	-40.2
GAGTCTGAAAAGACTC ((((((....))))))	59	-38
GAGTCTGGAAACAGATTC ((.((((....)))).))	40.9	-26.2
GAGTGACCGAAAGGTCTC (((..(((....))))))	35	-9.86
GAGTGACGAAAGTCTCTC (((.(((....))).)))	50.9	-32.2
GAGTGAGGAAACTCACTC (((((((....)))))))	61.6	-40.6
GAGTGAGGAAACTTGCTC (((..((....))..)))	37.5	-12.9
GAGTGCGAAAGCAACTC ((((((....))).)))	59	-18.8
GAGTGCGGAAACGCACCC (.(((((....))))).)	45.8	-8.77
GAGTGGAAACACTC (((((....)))))	51	-29.6
GAGTGGACGAAAGTCCTC (((..(((....))))))	36	-9.72
